# According to ChEMBL document CHEMBL4622976, “Development of pH/Glutathione-Responsive Theranostic Agents Activated by Glutathione S-Transferase π for Human Colon Cancer” (J Med Chem, 2020):
# The source made the active and inactive calls. The rule behind the calls is not given here.
# Legend:
# [1] = Drug localization in colon of intra-operative mouse xenografted with human HT-29/Luc cells at 40 mg/kg, iv measured after 2 hrs post dose by fluorescence imaging assay; assay type: ADME, organism-based; conditions: in vivo
# Summary of the method: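 Orthotopic model: 1×10^6 HT29/Luc cells were injected into the upper colon of anaesthetised nude mice (5–6 weeks old). Tumours were confirmed by bioluminescence after two weeks. Dosing was 40 mg/kg iv, with whole-body bioluminescence and fluorescence imaging at 2 h under pentobarbital anaesthesia. Organs were then excised and imaged ex vivo (ex/em 430/490 nm).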
# HT-29 [2] = assay: Induction of autophagy in human HT-29 cells assessed as increase in LC3-II protein level incubated for 72 hrs by Western blot analysis; assay type: functional, cell-based
# Summary of the method: (§1)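 HT29 cells (1.5×10^5/mL) exposed to compound or vehicle for 72 h, then lysed. Lysates (0.05 mg/lane) run on 12% SDS-PAGE, transferred to nitrocellulose, blocked with 5% non-fat milk and probed for LC3, p62, beclin-1 and β-actin. Bands quantified relative to β-actin, with LC3-II/LC3-I ratio also calculated; means ± SD from three independent assays.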
# [3] = Drug metabolism assessed as GSTpi (unknown origin) mediated compound fluorescence activation at 1 uM in presence of 1 mM Ca2+ by HPLC analysis; assay type: ADME; conditions: human
# Summary of the method: (§2)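 Selectivity test: compound (1 µM) with catalytic GSTπ and each analyte in water with 1% (v/v) DMSO at pH 4.0, 37 °C for 0.5 h. Analytes were cations at 1 mM; amino acids, vitamin C, Na2S and GSH at 100 µM. Readout was fluorescence emission spectra (excitation 440 nm, recorded 450–650 nm).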
# HT-29 [4] = assay: Induction of autophagy in human HT-29 cells assessed as reduction in p62 protein level incubated for 72 hrs by Western blot analysis; assay type: functional, cell-based; summary of the method: as §1
# HT-29 [5] = assay: Induction of apoptosis in human HT-29 cells assessed as increase in Bax protein level incubated for 72 hrs by Western blot analysis; assay type: functional, cell-based
# Summary of the method: (§3)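 HT29 cells (1.5×10^5/mL) were treated for 72 h and lysed. Lysate (0.05 mg/lane) was run on 12% SDS-PAGE and transferred to nitrocellulose. After blocking in 5% non-fat milk, blots were probed for Bax, Bcl-2, cleaved caspase-3, cleaved PARP, LC3, p62 and beclin-1. Levels were normalised to β-actin, and means ± SD taken from three independent assays.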
# [6] = Toxicity in ICR mouse assessed as induction of animal death at 240 to 585.9 mg/kg, ip measured after 1 hr; assay type: organism-based; conditions: in vivo
# Summary of the method: (§4)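 Female ICR mice, randomised, n = 10 per group. Single intraperitoneal dose of 240.0, 300.0, 375.0, 468.8 or 585.9 mg/kg, or vehicle. Deaths recorded at 1 h, 4 h, days 1–4 and days 5–14. Body weight, drinking, eating and activity observed over 14 days. Survival percentage taken on day 14; LD50 derived from the dose–mortality data.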
# [7] = Toxicity in ICR mouse assessed as induction of abnormality in general activity behavior at 240 mg/kg, ip for 14 days; assay type: organism-based; conditions: in vivo, 336 h
# Summary of the method: (§5)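 Female ICR mice (n = 10 per group) given a single intraperitoneal dose at 240.0, 300.0, 375.0, 468.8 or 585.9 mg/kg, or vehicle. Deaths recorded at 1 h, 4 h and daily through day 14. Body weight, drinking, eating and activity observed for abnormality; LD50 derived from mortality.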
# [8] = Drug metabolism assessed as GSTpi (unknown origin) mediated compound fluorescence activation at 1 uM in presence of 50 uM H2O2 by HPLC analysis; assay type: ADME; conditions: human
# [9] = Drug metabolism assessed as GSTpi (unknown origin) mediated compound fluorescence activation at 1 uM in presence of 100 uM glutamate by HPLC analysis; assay type: ADME; conditions: human; summary of the method: as §2
# [10] = Toxicity in ICR mouse assessed as induction of abnormality in drinking behavior at 240 mg/kg, ip for 14 days; assay type: organism-based; conditions: in vivo, 336 h; summary of the method: as §5
# [11] = Drug uptake in lysosome of human HT-29 cells at 1 uM incubated for 60 mins by Lyso-tracker based confocal fluorescence microscopy; assay type: ADME, subcellular; conditions: ht-29, 1 h
# Summary of the method: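 HT29 and CCD841 cells were seeded at 2×10^5 in glass-bottom dishes. They were co-incubated in DMEM with compound (1 µM) and LysoTracker Red DND-99 (1 µM). Confocal imaging used a 40× water objective. Compound channel: 405 nm laser, 480–530 nm filter. LysoTracker channel: 561 nm laser, 580–630 nm filter.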
# HT-29 [12] = assay: Antitumor activity against human HT-29 cells xenografted in nude BALB/c mouse assessed as reduction in tumor weight at 40 mg/kg, ip dosed every day for 21 days relative to control; assay type: functional; set-up: scale not given: the % may be the effect or the level left
# [13] = Toxicity in ICR mouse assessed as induction of animal survival rate at 468.8 mg/kg, ip measured after 14 days; assay type: organism-based; conditions: in vivo; summary of the method: as §4
# HT-29 [14] = assay: Induction of apoptosis in human HT-29 cells at 2.5 uM incubated for 72 hrs by FITC-AnnexinV/PI staining based flow cytometry relative to control; assay type: functional
# Summary of the method: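 HT29 cells were cultured 12 h, then exposed to compound (0.4, 1.0, 2.5 µM) or vehicle for 72 h. Harvested cells were stained with Annexin V and PI, and apoptotic cell percentages measured by flow cytometry. Means ± SD come from three separate experiments.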
# [15] = Drug metabolism assessed as GSTpi (unknown origin) mediated compound fluorescence activation at 1 uM in presence of 50 uM […] by HPLC analysis; assay type: ADME; conditions: human
# [16] = Drug metabolism assessed as GSTpi (unknown origin) mediated compound fluorescence activation at 1 uM in presence of 1 mM Mg2+ by HPLC analysis; assay type: ADME; conditions: human; summary of the method: as §2
# [17] = Toxicity in ICR mouse assessed as induction of animal death at 240 to 375 mg/kg, ip measured after 3 days; assay type: organism-based; conditions: in vivo, 72 h; summary of the method: as §4
# [18] = Toxicity in ICR mouse assessed as induction of animal survival rate at 300 mg/kg, ip measured after 14 days; assay type: organism-based; conditions: in vivo; summary of the method: as §4
# [19] = Drug metabolism assessed as GSTpi (unknown origin) mediated compound fluorescence activation at 1 uM in presence of 1 mM Na+ by HPLC analysis; assay type: ADME; conditions: human; summary of the method: as §2
# HT-29 [20] = assay: Induction of autophagy in human HT-29 cells assessed as increase in Beclin-1 protein level incubated for 72 hrs by Western blot analysis; assay type: functional, cell-based; summary of the method: as §3
# [21] = Toxicity in ICR mouse assessed as induction of abnormality in eating behavior at 240 mg/kg, ip for 14 days; assay type: organism-based; conditions: in vivo, 336 h; summary of the method: as §5
# [22] = Toxicity in ICR mouse assessed as induction of animal death at 240 to 585.9 mg/kg, ip measured after 4 hrs; assay type: organism-based; conditions: in vivo; summary of the method: as §4
# [23] = Toxicity in ICR mouse assessed as induction of animal survival rate at 375 mg/kg, ip measured after 14 days; assay type: organism-based; conditions: in vivo; summary of the method: as §4
# [24] = Toxicity in ICR mouse assessed as induction of animal death at 240 to 300 mg/kg, ip measured after 4 days; assay type: organism-based; conditions: in vivo, 96 h; summary of the method: as §4
# HT-29 [25] = assay: Antitumor activity against human HT-29 cells xenografted in nude BALB/c mouse assessed as reduction in tumor volume at 20 mg/kg, ip dosed every day for 21 days; assay type: functional, organism-based
smiles,measurement,setting,value
COc1cc(-c2nc(NC(=O)OCC3=CCCCC3=O)cc3c2[nH]c2ccccc23)cc(OC)c1OC,Drug uptake,[1],Active
same,Activity,HT-29 [2],Dose-dependent effect
same,Drug metabolism,[3],Metabolite_Notdetected
same,Activity,HT-29 [4],Dose-dependent effect
same,Activity,HT-29 [5],Dose-dependent effect
same,Activity,[6],Non-Toxic
same,Activity,[7],Non-Toxic
same,Drug metabolism,[8],Metabolite_Notdetected
same,Drug metabolism,[9],Metabolite_Notdetected
same,Activity,[10],Non-Toxic
same,Drug uptake,[11],Active
same,Activity,HT-29 [12],67.7%
same,survival at 336 h,[13],40%
same,Activity,HT-29 [14],52.3%
same,Drug metabolism,[15],Metabolite_Notdetected
same,Drug metabolism,[16],Metabolite_Notdetected
same,Activity,[17],Non-Toxic
same,survival at 336 h,[18],100%
same,Drug metabolism,[19],Metabolite_Notdetected
same,Activity,HT-29 [20],Dose-dependent effect
same,Activity,[21],Non-Toxic
same,Activity,[22],Non-Toxic
same,survival at 336 h,[23],80%
same,Activity,[24],Non-Toxic
same,Activity,HT-29 [25],Active
